# Screens as filed in PubChem.
# MrgX1 antagonist: antagonists of human MrgX1 receptor | Q96LB2 | AID 588676 | MRGX1-HEK293 calcium flux, Fluo-4, BAM8-22 antagonism; hits give low values | B-score at 10 µM | actives 1.3% (n = 310,000);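 active means calcium-response B-score plate-corrected more than 3 library SD below zero, starting fluorescence within 5 deviations, no agonist response on first addition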;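 further: peak minus trough fluorescence over baseline after final BAM8-22 challenge near maximal dose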
# Target sequence (Q96LB2 whole entry, looked up): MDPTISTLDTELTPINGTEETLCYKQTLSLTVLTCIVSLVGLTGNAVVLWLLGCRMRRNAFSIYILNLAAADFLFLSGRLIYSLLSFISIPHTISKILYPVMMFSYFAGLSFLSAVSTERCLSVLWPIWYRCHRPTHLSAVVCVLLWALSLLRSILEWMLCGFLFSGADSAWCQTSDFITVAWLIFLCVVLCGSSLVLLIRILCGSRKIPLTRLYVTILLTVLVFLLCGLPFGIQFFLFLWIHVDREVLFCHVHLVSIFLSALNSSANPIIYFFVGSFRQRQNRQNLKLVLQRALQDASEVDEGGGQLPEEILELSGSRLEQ
# MrgX1 agonist: activates human MrgX1 receptor signaling | B-score at 10 µM | actives 0.44% (n = 310,000) | AID 588627 | Q96LB2 | MrgX1-HEK293 cells, Fluo-4 calcium fluorescence, agonist mode; hits give high values;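 active means calcium response B-score plate-corrected fluorescence ratio at least 3 library SD, with starting fluorescence B-score inside 5 SD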
#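 System – MrgX1-expressing HEK293 cells · Incubation – cells plated overnight, dye loaded 0.5 h 37 °C, 0.5 h room temperature · Technique – kinetic Fluo-4 NW fluorescence of intracellular calcium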
# MrgX1 PAM: human MrgX1 positive allosteric modulation, primary screen; AID 588675; B-score at 10 µM; actives 0.63% (n = 310,000); MrgX1-HEK293, Fluo-4 calcium flux, FDSS; hits give high values; Q96LB2;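 active means plate-corrected calcium response at least 3 library SD above typical, normal starting fluorescence, not activating the receptor alone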;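 further: compound read alongside a low EC10 to EC30 dose of BAM8-22 agonist; peak minus trough fluorescence over baseline measured at the second addition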
# RGS4 block: inhibitors of human RGS4; HEK293 M3R/RGS4 inducible, Fluo-4 calcium flux; hits give high values; triggered by carbachol at its EC20; B-score at 10 µM; AID 463165; actives 0.45% (n = 310,000);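 active means B-score, a plate-corrected calcium signal, over three deviations above library mean, with baseline fluorescence within five deviations of library mean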;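 further: RGS4 expression induced by doxycycline in cells with stable M3 receptor; B-score is computed from the integrated fluorescence ratio over baseline after carbachol; higher B-score means a larger calcium signal and so more RGS4 inhibition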
# Target sequence (P49798 whole entry, looked up): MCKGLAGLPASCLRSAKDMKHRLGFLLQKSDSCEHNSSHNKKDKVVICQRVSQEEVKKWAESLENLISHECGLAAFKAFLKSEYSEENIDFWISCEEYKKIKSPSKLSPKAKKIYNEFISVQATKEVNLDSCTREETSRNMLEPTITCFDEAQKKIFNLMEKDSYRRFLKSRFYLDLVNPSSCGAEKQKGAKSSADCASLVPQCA
# RGS4 pot: RGS4 potentiation or activation | HEK293 M3R/inducible RGS4, carbachol calcium flux Fluo4; hits give low values | AID 463111 | B-score at 10 µM | actives 0.92% (n = 310,000);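 active means B-score of the integrated calcium signal more than 4 SD below the library mean, with starting fluorescence not abnormally high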;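 further: negative B-score means reduced calcium response which marks RGS4 activation or potentiation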
#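 System: HEK293 FlpIn-TREx cells, stable M3R, doxycycline-inducible RGS4. Timing: overnight RGS4 induction, 30 min dye load 37 °C, 20 min compound RT. Also added: carbachol, ECmax concentration. Measured by: Fluo4 fluorescence kinetic imaging of calcium. Evaluation: integrated calcium ratio converted to B score.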
# MrgX1 antag conf: human MrgX1 receptor antagonism, re-confirmation screen; actives 19% (n = 2,300); shares compounds with MrgX1 antagonist; MrgX1-HEK293, BAM8-22 calcium flux, Fluo-4; hits give low values; AID 602420; remaining BAM8-22 calcium response % of control (hits give low values), % at 10 µM;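 active means remaining agonist calcium response no higher than 100% minus 3 SD of agonist-only control wells, with starting fluorescence near control levels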;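 further: agonist BAM8-22 given at a near maximal EC90 to ECmax level; peak minus minimum fluorescence divided by baseline after agonist addition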
# HEK293 Ca flux: counter-screen for MrgX1 antagonists: effect in parental HEK293 cells; shares compounds with MrgX1 antagonist; Fluo-4 calcium fluorescence, FDSS; fluorescence ratio F(max-min)/F0 at 10 µM; AID 624111; actives 2% (n = 4,000);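 active means duplicate-averaged calcium fluorescence ratio at least three times the standard deviation of buffer wells, a nonspecific response in parental cells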
# HEK293 Ca counter: MrgX1 allosteric activator counter-screen hit in parental HEK293 cells | fluorescence ratio F(max-min)/F0 at 10 µM | actives 0.4% (n = 4,000) | shares compounds with MrgX1 antagonist | parental HEK293 calcium flux, Fluo-4 fluorescence ratio; hits give high values;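 active means calcium fluorescence ratio, averaged over duplicates, at least 3 SD of the buffer-well ratio, meaning a nonspecific response in receptor-free cells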;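 further: untransfected parental HEK293 lacking MrgX1 used as counterscreen for MrgX1 allosteric activators; fluorescence change taken during the second addition on a kinetic imager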
# HEK293 Ca cntr2: MrgX1 activator counter-screen hit in parental HEK293 cells. actives 8.7% (n = 4,000). shares compounds with MrgX1 antagonist. fluorescence ratio F(max-min)/F0 at 10 µM. Fluo-4 calcium fluorescence (FDSS); hits give high values;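 active means calcium fluorescence ratio at least three times the spread of buffer wells, meaning a non-specific response in parental cells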
# * hit, by the source's call; i = inactive; nt = not tested or not shown. Hits are enriched below; roughly 3.5% of the tested compounds scored in any of these assays.
SMILES,MrgX1 antagonist,MrgX1 agonist,MrgX1 PAM,RGS4 block,RGS4 pot,MrgX1 antag conf,HEK293 Ca flux,HEK293 Ca counter,HEK293 Ca cntr2
COc1ccc(OCC(=O)N/N=C(\C)CC(=O)Nc2cccc([N+](=O)[O-])c2)cc1,-11*,i,i,i,i,i,i,i,i
Cc1ccc(N(CC(=O)NCCSc2ccccn2)S(C)(=O)=O)cc1,i,i,i,i,i,nt,nt,nt,nt
CC(C(=O)O)c1ccc(N2Cc3ccccc3C2=O)cc1 (stereo not given),i,i,i,i,i,nt,nt,nt,nt
Cc1cc(C)c(C(=O)COC(=O)c2cc([N+](=O)[O-])ccc2N2CCOCC2)cc1C,i,i,i,i,i,nt,nt,nt,nt
CCN1CCCC1CNC(=O)c1cc(NC(C)=O)c(N(C)C)cc1OC (stereo not given),-6.5*,i,i,i,i,i,i,i,i
CCCCn1c(N)c(N(CCOC)C(=O)COC(=O)CCOc2ccccc2C)c(=O)[nH]c1=O,i,i,i,i,i,nt,nt,nt,nt
Cc1noc(C)c1C(=O)Nc1nc2ccc(S(C)(=O)=O)cc2s1,-7.5*,i,i,i,i,i,i,i,i
COc1ccc(CNC(=O)CN(C(=O)c2csnn2)c2ccccc2F)cc1,i,i,i,i,i,nt,nt,nt,nt
N#Cc1c(NCc2ccccc2)ccnc1Cl,i,i,i,i,i,nt,nt,nt,nt
CCc1ccccc1NC(=O)[C@@H]1CCC(=O)N1C1OC(=O)c2ccccc21 (stereo not given in full),-8.1*,i,i,i,i,85%*,i,i,i
Cc1ccc(-n2c(C)cc(/C=c3/sc4nc5ccccc5n4c3=O)c2C)cc1,i,i,i,i,i,nt,nt,nt,nt
O=S(=O)(c1ccc(F)c(F)c1)N1CCN(CCc2ccccc2)CC1,i,i,i,i,i,nt,nt,nt,nt
COc1ccc(NC(=O)Nc2cnccn2)cc1OC,i,i,i,i,i,nt,nt,nt,nt
Cc1ccc(C)c(CN2CCC(CNC(=O)Nc3ccc(Cl)cc3)CC2)c1,i,i,i,i,i,nt,nt,nt,nt
COc1ccc(CN(C)CC(=O)N2CCc3ccccc3C2)cc1,i,i,i,i,i,nt,nt,nt,nt
O=C(NCc1ccccc1)c1cccc(COc2cccc(Cl)c2)c1,-4.6*,i,i,i,i,i,i,i,i
CCOc1ccc(C2C(C#N)=C(N)SC(N)=C2C#N)c(OCC)c1,i,i,i,i,i,nt,nt,nt,nt
CC(=O)NC(=S)Nc1ccccc1C(=O)NC1CCCCC1,-8.3*,i,i,i,i,i,i,i,i
COCCC(=O)N1CCC(Oc2ccc(C(=O)N3CCC(N(C)C)C3)cc2)CC1 (stereo not given),i,i,i,i,i,nt,nt,nt,nt
Cc1cccc(C)c1NC(=O)NC1(C(=O)N2CCCC2)CCCCC1,i,i,i,i,i,nt,nt,nt,nt
Cc1ccc(CNC(=O)N[C@@H](Cc2ccccc2)C(=O)O)cc1,-7.2*,i,i,i,i,i,i,i,i
CC(=O)Nc1ccc(S(=O)(=O)NCC2CCC(C(=O)NC(C)c3ccccc3)CC2)cc1 (stereo not given),-6*,i,i,i,i,i,i,i,i
O=C(NNC(=O)c1cc(-c2cccnc2)nc2ccccc12)Nc1ccc(Cl)cc1,-13*,i,6.9*,i,i,i,i,i,i
CC(C)(C)c1ccc(OCCC(=O)OCC(=O)NC2CCS(=O)(=O)C2)cc1 (stereo not given),-5.3*,i,i,i,i,i,i,i,i
COC(=O)N/N=C/c1cc(Br)ccc1O,i,i,i,i,i,nt,nt,nt,nt
SMILES,MrgX1 antagonist,MrgX1 agonist,MrgX1 PAM,RGS4 block,RGS4 pot,MrgX1 antag conf,HEK293 Ca flux,HEK293 Ca counter,HEK293 Ca cntr2
COc1ccc(CC(=O)Nc2cc(=O)n(C)c(=O)n2C)cc1,-7.7*,i,i,i,i,i,i,i,i
CN(Cc1ccc(F)cc1)C(=O)C(Cc1ccccc1)NC(=O)c1ccccc1 (stereo not given),i,i,i,i,i,nt,nt,nt,nt
O=C1C2CC=CCC2C(=O)N1c1ccc(NCCc2ccc(Cl)cc2)c([N+](=O)[O-])c1 (stereo not given),i,i,i,i,i,nt,nt,nt,nt
COc1ccc(-c2nn(-c3ccccc3)cc2C(N)=O)cc1OC,i,i,i,i,i,nt,nt,nt,nt
Cc1ccc(SC2CC(=O)N(c3ccc4c(c3)OCCO4)C2=O)cc1 (stereo not given),i,i,i,i,i,nt,nt,nt,nt
COc1ccc(N2CC(C(=O)Nc3cccc(S(=O)(=O)N4CCCC4)c3)CC2=O)c(OC)c1 (stereo not given),-9*,i,i,i,i,i,i,i,i
COC(=O)c1ccc(NC(=O)CSc2ccccc2)cc1,-5.9*,i,i,i,i,i,i,i,i
CCOc1ccc(C2C(C#N)=C(N)Oc3cc(C)n(CCN(C)C)c(=O)c32)cc1OCC (stereo not given),-4.5*,i,i,i,i,i,i,i,i
CN(C)c1nc(SCc2ccccc2)nc(N2CCOCC2)n1,-6.4*,i,i,i,i,i,i,i,i
CC(=O)Nc1ccc(Nc2nc(C)c([N+](=O)[O-])c(Nc3ccc(NC(C)=O)cc3)n2)cc1,-22*,i,i,i,i,82%*,i,i,i
Cc1ccc(NS(=O)(=O)c2ccc(OCC(N)=O)cc2)cc1,-9.4*,i,i,i,i,i,i,i,i
CN(C(=O)c1cccc(Br)c1)C1CCS(=O)(=O)C1 (stereo not given),-4.5*,i,i,i,i,i,i,i,i
Cc1cccc(C)c1NC(=O)C(C)N1CCCCC1 (stereo not given),i,i,i,i,i,nt,nt,nt,nt
Cc1ccccc1NC(=O)CCN1CCCCCC1,-6.1*,i,i,i,i,i,i,i,i
